According to ChEMBL document CHEMBL1148491, “Synthesis and pharmacological characterization of nicotinic acetylcholine receptor properties of (+)- and (-)-pyrido-[3,4-b]homotropanes” (J Med Chem, 2006):
pEC50, pKi: −log10 of the molar value. Activity calls are given as the source filed them. The calls are words filed in the database; no cut-off is given here.

What was measured:
Mus musculus [1] = organism: Mus musculus; assay: Hypothermia in mouse; type: functional
Summary of the method: (§1)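 Rectal temperature in mice measured by thermistor probe inserted 24 mm, read just before and at several times after sc injection (saline vehicle). Readout is the before-after difference for each mouse; ambient temperature 21-24 °C.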

[2] = molecular target: Neuronal acetylcholine receptor; alpha4/beta2 (Rattus norvegicus, UniProt P09483+P12390); assay: Displacement of [3H]epibatidine from alpha-4-beta-2 nACHR in rat cerebral cortex; type: tissue-based
Chain of Neuronal acetylcholine receptor; alpha4/beta2 (Rattus norvegicus, UniProt P09483+P12390) (P09483 whole entry): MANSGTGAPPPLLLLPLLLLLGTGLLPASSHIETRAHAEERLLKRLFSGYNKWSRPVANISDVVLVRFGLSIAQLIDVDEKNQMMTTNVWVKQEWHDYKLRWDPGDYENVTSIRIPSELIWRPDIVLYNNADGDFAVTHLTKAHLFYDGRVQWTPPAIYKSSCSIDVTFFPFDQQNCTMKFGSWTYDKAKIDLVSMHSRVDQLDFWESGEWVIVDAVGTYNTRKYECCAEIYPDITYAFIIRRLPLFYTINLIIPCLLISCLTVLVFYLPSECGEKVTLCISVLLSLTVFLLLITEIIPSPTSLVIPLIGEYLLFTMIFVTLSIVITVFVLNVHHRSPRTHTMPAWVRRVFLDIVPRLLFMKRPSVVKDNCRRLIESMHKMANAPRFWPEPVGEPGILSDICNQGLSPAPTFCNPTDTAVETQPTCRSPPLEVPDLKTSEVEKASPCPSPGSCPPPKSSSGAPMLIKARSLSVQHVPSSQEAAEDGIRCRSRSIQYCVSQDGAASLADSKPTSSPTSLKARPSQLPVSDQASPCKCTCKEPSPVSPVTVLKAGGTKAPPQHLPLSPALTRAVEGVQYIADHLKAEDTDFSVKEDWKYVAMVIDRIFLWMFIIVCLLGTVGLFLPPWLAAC
Chain of Neuronal acetylcholine receptor; alpha4/beta2 (Rattus norvegicus, UniProt P09483+P12390) (P12390 whole entry): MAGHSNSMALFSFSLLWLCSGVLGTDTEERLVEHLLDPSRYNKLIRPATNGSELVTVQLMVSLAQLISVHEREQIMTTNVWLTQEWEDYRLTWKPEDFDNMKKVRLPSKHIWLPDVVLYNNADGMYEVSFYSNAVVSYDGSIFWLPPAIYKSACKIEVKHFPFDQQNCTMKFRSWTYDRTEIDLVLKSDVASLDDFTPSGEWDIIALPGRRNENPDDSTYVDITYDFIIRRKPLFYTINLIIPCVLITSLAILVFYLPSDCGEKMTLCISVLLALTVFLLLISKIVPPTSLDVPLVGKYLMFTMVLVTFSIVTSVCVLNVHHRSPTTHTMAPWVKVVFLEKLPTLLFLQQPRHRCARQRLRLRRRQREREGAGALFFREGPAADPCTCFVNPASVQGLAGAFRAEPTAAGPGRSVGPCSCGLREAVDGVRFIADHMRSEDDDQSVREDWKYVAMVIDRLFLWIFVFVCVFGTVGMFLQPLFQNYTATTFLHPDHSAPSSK

Mus musculus [3] = assay: Antinociceptive activity in mouse by tail flick assay at 10 mg/kg; type: functional
Summary of the method: (§2)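 Mouse tail-flick: tail exposed to a heat lamp and flick latency recorded. A control latency (2-4 s) was taken before treatment and a test latency after drug. Response given as %MPE = (test - control)/(maximum - control) × 100. ED50 with 95% confidence limits from unweighted least-squares linear regression.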

Mus musculus [4] = assay: Antinociceptive activity in mouse by hot plate assay at 10 mg/kg, sc after 5 mins; type: functional; details: route subcutaneous
Summary of the method: (§3)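 Mouse hot-plate at 55.0 °C in a 10-cm glass cylinder. Two control latencies were taken ≥10 min apart (normal 8-12 s), scored by jumping or paw licking. Mice were tested 5 min after sc injection. Response given as %MPE = (test - control)/(maximum - control) × 100.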

Mus musculus [5] = organism: Mus musculus; assay: Spontaneous activity in mouse; type: functional
Summary of the method: (§4)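 Mice placed in individual photocell activity cages 5 min after sc injection (0.9% saline vehicle). Photocell beam interruptions were counted over the next 10 min.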

Mus musculus [6] = organism: Mus musculus; assay: Antagonist effect against nicotine-induced antinociceptive activity in mouse by tail flick assay; type: functional
Mus musculus [7] = organism: Mus musculus; assay: Antagonist effect on nicotine-induced antinociceptive activity in mouse by hot plate assay; type: functional
Rattus norvegicus [8] = assay: Agonist activity on nicotine discrimination in rat at 3 mg/kg by lever press assay; type: functional
Summary of the method: (§5)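 Substitution tests were 15-min sessions starting 10 min after sc injection, with either lever reinforced. A rat was tested only if it made ≥80% injection-appropriate responses on the prior training day. Readouts: % nicotine-lever responding and response rate.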

Rattus norvegicus [9] = assay: Antagonist activity on nicotine discrimination in rat at 3 mg/kg by lever press assay; type: functional; design: scale not given: the % may be the effect or the level left
Summary of the method: (§6)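 Pretreatment with the test dose sc was followed 10 min later by 0.4 mg/kg (-)-nicotine, then a 15-min test session. Readouts: % nicotine-lever responding and response rate.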

Mus musculus [10] = assay: Antinociceptive activity in mouse by tail flick assay at 1 mg/kg; type: functional; summary of the method: as §2
Mus musculus [11] = assay: Antagonist effect on nicotine-induced antinociceptive activity in mouse by tail flick assay at […]; type: functional; design: scale not given: the % may be the effect or the level left
Mus musculus [12] = assay: Antinociceptive activity in mouse by hot plate assay at 1 mg/kg, sc after 5 mins; type: functional; details: route subcutaneous; summary of the method: as §3
Mus musculus [13] = assay: Antagonist effect on nicotine-induced antinociceptive activity in mouse by hot plate assay at […]; type: functional; design: scale not given: the % may be the effect or the level left
Mus musculus [14] = assay: Antagonist effect on nicotine-induced hypothermia in mouse at […]; type: functional; design: scale not given: the % may be the effect or the level left
[15] = molecular target: T1, Neuronal acetylcholine receptor; alpha4/beta2 (Homo sapiens, UniProt P17787+P43681); assay: Intrinsic activity at human alpha-4-beta-2 nACHR in SH-EP1 cells relative to ACh; type: functional, cell-based
T1 sequence (P17787 whole entry): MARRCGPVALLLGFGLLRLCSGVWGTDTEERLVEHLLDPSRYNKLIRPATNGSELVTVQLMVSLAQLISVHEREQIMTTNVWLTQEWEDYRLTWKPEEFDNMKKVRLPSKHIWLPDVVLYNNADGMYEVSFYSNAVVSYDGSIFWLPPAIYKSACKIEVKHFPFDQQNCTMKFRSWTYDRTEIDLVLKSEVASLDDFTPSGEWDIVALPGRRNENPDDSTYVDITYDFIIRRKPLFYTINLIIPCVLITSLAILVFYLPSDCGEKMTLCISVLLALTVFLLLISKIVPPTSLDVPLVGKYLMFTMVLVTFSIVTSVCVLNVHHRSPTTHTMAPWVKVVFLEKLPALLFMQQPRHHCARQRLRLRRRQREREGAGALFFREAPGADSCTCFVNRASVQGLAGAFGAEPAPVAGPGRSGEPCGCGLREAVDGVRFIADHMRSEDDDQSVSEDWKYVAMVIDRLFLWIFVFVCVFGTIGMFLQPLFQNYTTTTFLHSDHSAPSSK
T1 sequence (P43681 whole entry): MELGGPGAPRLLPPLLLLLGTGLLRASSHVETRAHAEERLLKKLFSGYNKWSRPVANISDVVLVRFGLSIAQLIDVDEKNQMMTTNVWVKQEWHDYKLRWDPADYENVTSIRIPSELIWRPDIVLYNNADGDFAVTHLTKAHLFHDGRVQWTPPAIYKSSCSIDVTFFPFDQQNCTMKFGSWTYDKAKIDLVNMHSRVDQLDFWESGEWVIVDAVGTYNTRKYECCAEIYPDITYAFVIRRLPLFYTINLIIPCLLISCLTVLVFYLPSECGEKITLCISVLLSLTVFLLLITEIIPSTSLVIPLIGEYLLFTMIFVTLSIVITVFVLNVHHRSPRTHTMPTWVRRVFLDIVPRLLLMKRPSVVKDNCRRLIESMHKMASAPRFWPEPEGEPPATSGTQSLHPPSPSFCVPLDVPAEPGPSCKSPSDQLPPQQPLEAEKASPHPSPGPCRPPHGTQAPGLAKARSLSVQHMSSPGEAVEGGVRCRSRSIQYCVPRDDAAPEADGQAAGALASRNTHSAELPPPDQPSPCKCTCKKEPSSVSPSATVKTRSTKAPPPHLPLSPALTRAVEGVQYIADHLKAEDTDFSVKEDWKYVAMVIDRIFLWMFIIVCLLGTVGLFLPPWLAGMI

Rattus norvegicus [16] = assay: Agonist activity on nicotine discrimination in rat at 0.56 mg/kg by lever press assay; type: functional; summary of the method: as §5
Rattus norvegicus [17] = assay: Antagonist activity on nicotine discrimination in rat at 0.3 mg/kg by lever press assay; type: functional; design: scale not given: the % may be the effect or the level left; summary of the method: as §6
[18] = molecular target: T1, Neuronal acetylcholine receptor; alpha4/beta2; assay: Agonist activity at human alpha-4-beta-2 nACHR in SH-EP1 cells by patch-clamp assay at 10 uM; type: functional, cell-based
[19] = molecular target: T1, Neuronal acetylcholine receptor; alpha4/beta2; assay: Antagonist activity at human alpha-4-beta-2 nACHR in SH-EP1 cells by patch-clamp assay at 10 uM; type: functional, cell-based; design: scale not given: the % may be the effect or the level left
[20] = molecular target: T2, Neuronal acetylcholine receptor; alpha3/beta4 (Rattus norvegicus) (UniProt P04757+P12392); assay: Agonist activity at rat alpha3beta4 nACHR in HEK293 cells by patch-clamp assay at 10 uM; type: functional, cell-based
[21] = molecular target: T2, Neuronal acetylcholine receptor; alpha3/beta4 (Rattus norvegicus); assay: Antagonist activity at rat alpha-3-beta-4 nACHR in HEK293 cells by patch-clamp assay at 10 uM; type: functional, cell-based; design: scale not given: the % may be the effect or the level left
[22] = molecular target: Neuronal acetylcholine receptor subunit alpha-7 (Homo sapiens) (UniProt P36544); assay: Displacement of [125I]iodoMLA from alpha-7 nACHR at 10 uM; details: Rattus norvegicus
Chain of Neuronal acetylcholine receptor subunit alpha-7 (Homo sapiens) (P36544 whole entry): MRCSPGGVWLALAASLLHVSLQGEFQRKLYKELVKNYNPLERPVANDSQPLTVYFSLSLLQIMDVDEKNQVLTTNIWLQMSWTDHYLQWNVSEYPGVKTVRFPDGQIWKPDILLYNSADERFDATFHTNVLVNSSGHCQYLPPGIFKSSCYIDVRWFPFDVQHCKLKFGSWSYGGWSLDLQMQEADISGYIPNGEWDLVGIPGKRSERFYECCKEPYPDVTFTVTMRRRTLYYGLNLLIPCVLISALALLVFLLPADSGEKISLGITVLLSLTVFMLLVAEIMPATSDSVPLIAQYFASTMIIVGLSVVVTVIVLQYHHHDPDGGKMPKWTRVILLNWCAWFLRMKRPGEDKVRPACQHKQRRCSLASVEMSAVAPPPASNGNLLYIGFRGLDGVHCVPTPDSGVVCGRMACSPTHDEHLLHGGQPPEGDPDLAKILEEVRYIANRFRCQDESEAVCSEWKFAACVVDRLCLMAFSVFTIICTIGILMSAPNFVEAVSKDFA

[23] = molecular target: T1, Neuronal acetylcholine receptor; alpha4/beta2; assay: Activity at human alpha-4-beta-2 nACHR assessed as inhibition of ACh-induced current in SH-EP1 cells at 40 uM; type: functional, cell-based; design: scale not given: the % may be the effect or the level left
Mus musculus [24] = assay: Antinociceptive activity in mouse by tail flick assay at 10 ug administered intrathecally; type: functional, organism-based
Summary of the method: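 Tail-flick latency to a heat lamp in mice after intrathecal injection of 10 µg/mouse.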

Mus musculus [25] = assay: Spontaneous activity in mouse at 5 mg/kg; type: functional; summary of the method: as §4
Mus musculus [26] = assay: Hypothermia in mouse at 5 mg/kg; type: functional, organism-based; design: dose 5 mg/kg; summary of the method: as §1
Mus musculus [27] = organism: Mus musculus; assay: Antinociceptive activity in mouse by tail flick assay
Mus musculus [28] = assay: Antinociceptive activity in sc dosed mouse by hot plate assay after 5 mins

## c1cc2c(cn1)C1CCC(CC2)N1 (racemic)
Mus musculus [1]; Mus musculus, read-out: ED50
  ED50: 1600 µg/kg
[2]
  pKi: 8.21
Mus musculus [3]
  Activity: 12%
Mus musculus [4]
  Activity: 2%
Mus musculus [5]; Mus musculus, read-out: ED50
  ED50: 2600 µg/kg
Mus musculus [6]
  AD50: 5 µg/kg
Mus musculus [7]
  AD50: 1000 µg/kg
Rattus norvegicus [8]
  Activity: 17%
Rattus norvegicus [9]
  Activity: 84%

## c1cc2c(cn1)C1CCC(CC2)N1 (single isomer, unassigned; (+)) [listing 1 of 2 here]
Mus musculus [1]
  ED50: 2900 µg/kg
[2]
  pKi: 8.89
Mus musculus [10]
  Activity: 8%
Mus musculus [11]
  Activity: 0%
Mus musculus [12]
  Activity: 8%
Mus musculus [13]
  Activity: 5%
Mus musculus [14]
  Activity: 0%
Mus musculus [5]
  ED50: 2000 µg/kg
[15]
  pEC50: 5.26
Rattus norvegicus [16]
  Activity: 44.5%
Rattus norvegicus [17]
  Activity: 96%

## c1cc2c(cn1)C1CCC(CC2)N1 (single isomer, unassigned; (+)) [listing 2 of 2 here]
[18]
  Activity: 28%
[19]
  Activity: 117%
[20]
  Activity: 13%
[21]
  Activity: 101%
[22]
  inhibition: < 50%
[15]
  Activity: 17%
[23]
  Activity: 10%
Mus musculus [24]
  Activity: inactive

## c1cc2c(cn1)C1CCC(CC2)N1 (single isomer, unassigned; (-)) [listing 1 of 2 here]
[2]
  pKi: 6.46
Mus musculus [10]
  Activity: 2%
Mus musculus [12]
  Activity: 2%
Mus musculus [25]
  Activity: 10%
Mus musculus [6]
  AD50: 0.07 µg/kg
Mus musculus [7]
  AD50: 0.8 µg/kg
Rattus norvegicus [8]
  Activity: 23.8%

## c1cc2c(cn1)C1CCC(CC2)N1 (single isomer, unassigned; (-)) [listing 2 of 2 here]
Mus musculus [26]
  Activity: Active
[18]
  Activity: 0%
[19]
  Activity: 89%
[20]
  Activity: 0.9%
[21]
  Activity: 93%
[22]
  inhibition: 50%
Mus musculus [24]
  Activity: inactive

## Clc1ccc([C@@H]2C[C@H]3CC[C@@H]2N3)cn1 [(+)-EPIBATIDINE]
Mus musculus [1]; Mus musculus, read-out: ED50
  ED50: 4 µg/kg
Mus musculus [27]
  ED50: 0.6 µg/kg
Mus musculus [28]
  ED50: 4 µg/kg
Mus musculus [5]; Mus musculus, read-out: ED50
  ED50: 1 µg/kg

## Clc1ccc([C@H]2C[C@@H]3CC[C@H]2N3)cn1 [(-)-EPIBATIDINE]
Mus musculus [1]; Mus musculus, read-out: ED50
  ED50: 4 µg/kg
Mus musculus [27]
  ED50: 6 µg/kg
Mus musculus [28]
  ED50: 4 µg/kg
Mus musculus [5]; Mus musculus, read-out: ED50
  ED50: 1 µg/kg

## CN1CCC[C@H]1c1cccnc1 [NICOTINE]
Mus musculus [1]; Mus musculus, read-out: ED50
  ED50: 1000 µg/kg
Mus musculus [27]
  ED50: 1300 µg/kg
Mus musculus [28]
  ED50: 650 µg/kg
Mus musculus [5]; Mus musculus, read-out: ED50
  ED50: 500 µg/kg

## CN1CCC[C@@H]1c1cccnc1 [R-NICOTINE]
Mus musculus [1]; Mus musculus, read-out: ED50
  ED50: 7600 µg/kg
Mus musculus [27]
  ED50: 8000 µg/kg
Mus musculus [28]
  ED50: 3900 µg/kg
Mus musculus [5]; Mus musculus, read-out: ED50
  ED50: 2900 µg/kg
